Source: ChEMBL document CHEMBL4613249, “Serendipitous Discovery of Leucine and Methionine Depletion Agents during the Search for Polyamine Transport Inhibitors” (J Med Chem, 2020)
Active and inactive are the calls of the source. No cut-off for these calls is given here.

Experiments:
L3.6pl [1] = test: Effect on polyamine level in human L3.6PL cells assessed as ornithine level per mg protein in supernatant at 5 uM measured after 72 hrs in presence of amine oxidase suppressor aminoguanidine by LCMS analysis (reference value: 10588 +/- 3212 pmol/mg); format: functional
L3.6pl [2] = test: Effect on polyamine level in human L3.6PL cells assessed as methionine level human L3.6PL cells assessed per mg protein in supernatant at 2 uM pretreated with aminoguanidine for 24 hrs followed by compound treatment after 72 hrs by LCMS analysis (reference value: 22834 +/- 1984 pmol/mg); format: functional
L3.6pl [3] = test: Effect on polyamine level in human L3.6PL cells assessed as decrease in intracellular spermidine level at 7 uM measured after 72 hrs in presence of amine oxidase suppressor aminoguanidine […] relative to control; format: functional; parameters: scale not given: the % may be the effect or the level left
L3.6pl [4] = test: Effect on polyamine level in human L3.6PL cells assessed as decrease in intracellular spermine level at 2 to 7 uM measured after 72 hrs in presence of amine oxidase suppressor aminoguanidine by LCMS analysis; format: functional, cell-based; details: in the assay text read “by N-dansylation and HPLC analysis” for “by LCMS analysis”
Method in brief: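 L3.6pl cells, 50,000 cells/mL in 10 mL per Petri dish with 1 mM aminoguanidine, plated overnight. Dosed with compound at 2, 5 or 7 μM from PBS stocks, then 72 h at 37°C. Intracellular polyamines measured by N-dansylation and HPLC, in duplicate, as nmol/mg protein against a parallel untreated control.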

[5] = molecular target: Large neutral amino acids transporter small subunit 1 (Homo sapiens) (UniProt Q01650); test: Inhibition of LAT1-mediated amino acid transport in human L3.6PL cells assessed as reduction in intracellular leucine level by measuring leucine level per mg protein in cell lysate at 7 uM measured after 72 hrs by LCMS analysis (reference value: 232 +/- 10 pmol/mg); format: cell-based
Sequence of Large neutral amino acids transporter small subunit 1 (Homo sapiens) (Q01650 whole entry): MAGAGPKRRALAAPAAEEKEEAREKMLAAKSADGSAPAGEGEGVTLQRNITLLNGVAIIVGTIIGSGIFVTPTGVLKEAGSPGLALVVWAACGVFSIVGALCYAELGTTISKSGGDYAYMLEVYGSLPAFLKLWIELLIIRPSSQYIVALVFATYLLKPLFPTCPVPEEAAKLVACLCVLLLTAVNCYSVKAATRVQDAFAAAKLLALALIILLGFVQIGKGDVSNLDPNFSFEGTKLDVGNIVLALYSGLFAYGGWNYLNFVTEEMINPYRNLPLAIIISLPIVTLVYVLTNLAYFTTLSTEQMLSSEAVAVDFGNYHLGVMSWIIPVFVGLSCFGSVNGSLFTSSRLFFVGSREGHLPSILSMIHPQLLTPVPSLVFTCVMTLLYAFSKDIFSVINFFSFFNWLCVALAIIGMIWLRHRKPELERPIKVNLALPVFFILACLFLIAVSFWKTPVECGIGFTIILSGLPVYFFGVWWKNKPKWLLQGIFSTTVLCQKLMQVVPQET
Method in brief: (§1)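 L3.6pl cells (50,000 cells/mL, 10 mL, 1 mM aminoguanidine) were seeded in poly-lysine-treated 9 cm dishes and incubated overnight at 37°C. They were then dosed with compound at 2, 5 or 7 μM from PBS stocks (2, 5, 7 mM) and incubated 72 h. Runs were done in triplicate, with amino acid levels per mg protein.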

L3.6pl [6] = test: Effect on polyamine level in human L3.6PL cells assessed as phenylalanine level per mg protein in supernatant at 5 uM measured after 72 hrs in presence of amine oxidase suppressor aminoguanidine by LCMS analysis (reference value: 14299 +/- 7194 pmol/mg); format: functional
L3.6pl [7] = test: Effect on polyamine level in human L3.6PL cells assessed as spermidine level per mg protein in supernatant at 2 uM measured after 72 hrs in presence of amine oxidase suppressor aminoguanidine by LCMS analysis (reference value: 339 pmol/mg); format: functional
CHO-K1 [8] = test: Inhibition of polyamine transporter in CHOK1 cells assessed as rescue of 2.4 uM N-(anthracenylmethyl) homospermidine-induced toxicity by measuring cell growth at 7 uM measured after 48 hrs in presence of amine oxidase suppressor aminoguanidine by MTS assay (reference value: 23%); format: cell-based; parameters: scale not given: the % may be the effect or the level left; details: Cricetulus griseus
Method in brief: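 CHO K1 cells (1000 cells/well, aminoguanidine 1 mM preincubation) were given a toxic Ant-44 dose (2.4 μM) with candidate compound at 5 or 7 μM. Cells were incubated 48 h at 37°C, and relative growth versus untreated control was read by MTS.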

L3.6pl [9] = test: Effect on polyamine level in human L3.6PL cells assessed as leucine level per mg protein in supernatant at 5 uM measured after 72 hrs in presence of amine oxidase suppressor aminoguanidine by LCMS analysis (reference value: 18009 +/- 9061 pmol/mg); format: functional
L3.6pl [10] = test: Effect on polyamine level in human L3.6PL cells assessed as putrescine level per mg protein in supernatant at 2 uM measured after 72 hrs in presence of amine oxidase suppressor aminoguanidine by LCMS analysis (reference value: 977 +/- 522 pmol/mg); format: functional
[11] = molecular target: Large neutral amino acids transporter small subunit 1 (Homo sapiens) (UniProt Q01650); test: Inhibition of LAT1-mediated amino acid transport in human L3.6PL cells assessed as reduction in intracellular methionine level by measuring methionine level per mg protein in cell lysate at 5 uM measured after 72 hrs by LCMS analysis (reference value: 167 +/- 67 pmol/mg); format: cell-based; method in brief: as §1
[12] = Toxicity in mouse at 1 mg/kg, ip measured over 24 hrs; format: organism-based; details: in vivo
CHO-MG [13] = test: Induction of polyamine efflux in aminoguanidine pretreated CHO-MG cells assessed as reduction in cell viability measured after 72 hrs in presence of spermine by MTS assay; format: ADME, cell-based, Cricetulus griseus; details: chinese hamster
L3.6pl [14] = test: Potentiation of 2 uM N-(anthracenylmethyl) homospermidine-induced toxicity in human L3.6PL cells assessed as increase in Ant-44-induced reduction in cell growth measured after 72 hrs in presence of amine oxidase suppressor aminoguanidine by MTS assay; format: functional, cell-based
Method in brief: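 L3.6pl cells (500 cells/well) were pretreated 24 h with 250 μM aminoguanidine in PBS, then given Ant-44 (2 μM) with increasing compound for 72 h at 37°C. MTS growth was read, with EC50 relative to the Ant-44-only control.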

CHO-MG [15] = test: Induction of polyamine efflux in aminoguanidine pretreated CHO-MG cells assessed as reduction in cell viability measured after 72 hrs in presence of putrescine by MTS assay; format: ADME, cell-based, Cricetulus griseus; details: chinese hamster
[16] = Selectivity index, ratio of IC50 for cytotoxicity against CHO-MG cells assessed as reduction in cell viability after 48 hrs by MTS assay to IC50 for […] human L3.6PL cells assessed as reduction in cell viability after 48 hrs by MTS assay
Method in brief: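 The ratio is of 48 h IC50 values from MTS growth assays. CHO K1/CHO-MG cells were plated at 1000 cells/well and L3.6pl at 500 cells/well, drug in PBS was added after overnight incubation, and absorbance was read at 490 nm. IC50 is 50% growth versus untreated control; runs were done twice in triplicate.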

CHO-K1 [17] = test: Potentiation of 0.5 uM N-(anthracenylmethyl) homospermidine-induced toxicity in CHOK1 cells assessed as increase in Ant-44-induced reduction in cell growth at 5 uM measured after 48 hrs in presence of amine oxidase suppressor aminoguanidine by microscopy analysis; format: functional, cell-based; details: Cricetulus griseus
Method in brief: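 CHO K1 cells treated 48 h at 37°C with Ant-44 (0.5 μM) plus 5 μM compound, after 1 mM aminoguanidine pretreatment, were examined by microscope for cell number and shape versus untreated control cells.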

CHO-K1 [18] = test: Induction of polyamine efflux in aminoguanidine pretreated CHOK1 cells assessed as reduction in cell viability measured after 72 hrs in presence of spermidine by MTS assay; format: ADME, cell-based, Cricetulus griseus; details: chinese hamster, cho-k1, 72 h
L3.6pl [19] = test: Cytotoxicity against human L3.6PL cells assessed as reduction in cell viability at 0.25 to 20 uM measured after 24 to 72 hrs by MTS assay; format: cell-based
Method in brief: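 Time course in L3.6pl cells, 500 cells/well, with compound alone for 24, 48 and 72 h exposure at 37°C. Growth by MTS absorbance at 490 nm relative to untreated control.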

[20] = molecular target: Large neutral amino acids transporter small subunit 1 (Homo sapiens) (UniProt Q01650); test: Inhibition of LAT1-mediated [3H]-leucine uptake in human L3.6PL cells at 2 to 20 uM and 37 degree C measured after 2 mins by scintillation counter method; format: cell-based

Activity [5]: 77 pmol/mg
Activity [11]: 41 pmol/mg
inhibition [20]: inactive
SMILES: CC(C)CCN1CCN([C@@H](CNCc2ccccc2)CC2CCCCC2)C[C@@H]1CC(C)C
Activity (L3.6pl [1]): 15951 pmol/mg
Activity (L3.6pl [2]): 17686 pmol/mg
Activity (L3.6pl [3]): 50%
Activity (L3.6pl [4]): Active
Activity (L3.6pl [6]): 160462 pmol/mg
Activity (L3.6pl [7]): 131 pmol/mg
Activity (CHO-K1 [8]): 3%
Activity (L3.6pl [9]): 202092 pmol/mg
Activity (L3.6pl [10]): 938 pmol/mg
Activity [12]: Non-Toxic
Activity (CHO-MG [13]): Active
EC50 (L3.6pl [14]): 290 nM
Activity (CHO-MG [15]): Active
Ratio IC50 [16]: 2
Activity (CHO-K1 [17]): Active
Activity (CHO-K1 [18]): Active
Activity (L3.6pl [19]): Toxic
